For orientation: inhibition means the relative decrease from the control value, in per cent. A word on the MIC50: it is an inhibitory concentration at the 50% level, which refers to growth in some studies and to a panel of isolates in others.

Residues, ends and D or L forms follow the SMILES beside them.

In data set [1] the test system is Cryptococcus neoformans. Briefly: Antifungal activity against Cryptococcus neoformans ATCC 32264 assessed as inhibition of fungal growth at 200 uM after 48 hrs by microbroth dilution method. The following applies: ATCC 32264, 48 h. The data set is classed as functional. The essentials:
(§1)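 Cryptococcus run by CLSI M-27 A2 microbroth dilution in RPMI-1640. Peptide was diluted from DMSO stock to final 200, 100, 50, 25, 12.5, 6.25 and 3.125 µM. Inoculum was 1–5 × 10^3 CFU/ml from 24 h, 35 °C Sabouraud-chloramphenicol slants. Incubation was 48 h at 35 °C, moist and dark. % inhibition was taken from OD405 against a DMSO-containing growth control. Amphotericin B served as the positive control; tests in duplicate.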

For data set [2], the system named is Cryptococcus neoformans. Briefly: Antifungal activity against Cryptococcus neoformans ATCC 32264 assessed as inhibition of fungal growth at 100 uM after 48 hrs by microbroth dilution method. The settings on record: ATCC 32264, 48 h. The data set is classed as functional. The essentials: as §1
Data set [3] deals with Cryptococcus neoformans. Briefly: Antifungal activity against Cryptococcus neoformans ATCC 32264 assessed as inhibition of fungal growth at 50 uM after 48 hrs by microbroth dilution method. The data set is classed as functional. The following applies: ATCC 32264, 48 h. The essentials: as §1
On the technique in general: Dilution methods test growth across graded concentrations, often in twofold steps.

Data set [4] concerns Cryptococcus neoformans. Nature of the data set: Antifungal activity against Cryptococcus neoformans ATCC 32264 assessed as inhibition of fungal growth at 25 uM after 48 hrs by microbroth dilution method. The data set is classed as functional. The settings on record: ATCC 32264, 48 h. The essentials: as §1
For data set [5], the system named is Cryptococcus neoformans. Nature of the data set: Antifungal activity against Cryptococcus neoformans ATCC 32264 assessed as inhibition of fungal growth at 12.5 uM after 48 hrs by microbroth dilution method. Type of data set: functional. The settings on record: ATCC 32264, 48 h. The essentials:
as §1

Data set [6] deals with Cryptococcus neoformans. Nature of the data set: Antifungal activity against Cryptococcus neoformans ATCC 32264 assessed as inhibition of fungal growth at 6.25 uM after 48 hrs by microbroth dilution method. The data set is classed as functional. The settings on record: ATCC 32264, 48 h. A digest of the protocol: as §1
In data set [7] the test system is Cryptococcus neoformans. Nature of the data set: Antifungal activity against Cryptococcus neoformans ATCC 32264 assessed as inhibition of fungal growth at 3.125 uM after 48 hrs by microbroth dilution method. Type of data set: functional. The settings on record: ATCC 32264, 48 h. A digest of the protocol:
as §1

For data set [8], the system named is Candida albicans. Nature of the data set: Antifungal activity against Candida albicans ATCC 10231 assessed as inhibition of fungal growth at 200 uM after 24 hrs by microbroth dilution method. The data set is classed as functional. The following applies: ATCC 10231, 24 h. The essentials:
(§2)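 CLSI M-27 A2 broth microdilution in RPMI-1640. Peptides were taken from DMSO stocks to final 200–3.125 µM (twofold series). Inoculum was 1–5 × 10^3 CFU/ml from 24 h Sabouraud-chloramphenicol slant cultures at 35 °C. Plates were incubated 24 h at 35 °C in a moist dark chamber. OD405 was read, and % inhibition was taken against a DMSO-matched growth control. Amphotericin B served as the positive control; duplicates.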

The subject of data set [9] is Candida albicans. Nature of the data set: Antifungal activity against Candida albicans ATCC 10231 assessed as inhibition of fungal growth at 100 uM after 24 hrs by microbroth dilution method. The data set is classed as functional. The following applies: ATCC 10231, 24 h. A digest of the protocol:
as §2

In data set [10] the test system is Candida albicans. Nature of the data set: Antifungal activity against Candida albicans ATCC 10231 assessed as inhibition of fungal growth at 50 uM after 24 hrs by microbroth dilution method. Type of data set: functional. The settings on record: ATCC 10231, 24 h. A digest of the protocol: as §2
Data set [11] deals with Candida albicans. Nature of the data set: Antifungal activity against Candida albicans ATCC 10231 assessed as inhibition of fungal growth at 25 uM after 24 hrs by microbroth dilution method. The data set is classed as functional. The following applies: ATCC 10231, 24 h. A digest of the protocol: as §2
Data set [12] deals with Candida albicans. Briefly: Antifungal activity against Candida albicans ATCC 10231 assessed as inhibition of fungal growth at 12.5 uM after 24 hrs by microbroth dilution method. The settings on record: ATCC 10231, 24 h. Type of data set: functional. A digest of the protocol: as §2
Data set [13] relates to Cryptococcus neoformans. Nature of the data set: Antifungal activity against Cryptococcus neoformans ATCC 32264 assessed as inhibition of fungal growth after 48 hrs by microbroth dilution method. Type of data set: functional. The settings on record: ATCC 32264, 48 h. The essentials:
as §1

Data set [14] concerns Candida albicans. Nature of the data set: Antifungal activity against Candida albicans ATCC 10231 assessed as inhibition of fungal growth after 24 hrs by microbroth dilution method. Type of data set: functional. The following applies: ATCC 10231, 24 h. The essentials:
as §2

Data set [15] in a line: Toxicity in Poecilia reticulata assessed as mortality at 22.8 ug/ml after 24 hrs. The settings on record: in vivo, read-out: Activity. The data set is classed as organism-based. The essentials: (§3)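 Acute toxicity in guppy (P. reticulata): 10 fish per concentration held in jars with the test solution for 96 h. Peptide added from aqueous stock diluted in DMSO to the final concentration. Dead fish counted and removed every 24 h, and condition noted. Percent mortality recorded at 96 h. Two experiments, each in triplicate.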

Data set [16] can be described thus: Toxicity in Poecilia reticulata assessed as mortality at 22.8 ug/ml after 48 hrs. Type of data set: organism-based. The settings on record: in vivo, read-out: Activity. A digest of the protocol:
as §3

A short description of data set [17]: Toxicity in Poecilia reticulata assessed as mortality at 22.8 ug/ml after 72 hrs. The settings on record: in vivo, read-out: Activity. The data set is classed as organism-based. A digest of the protocol: as §3
A short description of data set [18]: Toxicity in Poecilia reticulata assessed as mortality at 22.8 ug/ml after 96 hrs. The data set is classed as organism-based. The following applies: in vivo, read-out: Activity. A digest of the protocol:
as §3

As for `CC[C@H](C)[C@H](NC(=O)[C@@H](NC(=O)[C@@H](N)CCCNC(=N)N)[C@@H](C)CC)C(=O)N[C@@H](CCCCN)C(N)=O` (H-RIIK-NH2), the inhibition at 200 µM with Cryptococcus neoformans [1] turned out to be 42%. For the same molecule, the inhibition at 100 µM in the data set on Cryptococcus neoformans [2] was 39.7%. For the same molecule, the inhibition at 50 µM in the data set on Cryptococcus neoformans [3] turned out to be 11.5%. The inhibition at 25 µM in the data set with Cryptococcus neoformans [4] came out at 20.9%. Besides, in the data set on Cryptococcus neoformans [5], the inhibition at 12.5 µM is 12.6%. In the data set on Cryptococcus neoformans [6], the inhibition at 6.25 µM is 14.5%. Moreover, in the data set on Cryptococcus neoformans [7], the inhibition at 3.125 µM was found to be 8.74%.

On to `C[C@H](NC(=O)[C@H](CCC(N)=O)NC(=O)[C@@H](N)CCCNC(=N)N)C(=O)N[C@@H](CCCCN)C(N)=O` (H-RQAK-NH2), for which the inhibition at 200 µM with Cryptococcus neoformans [1] was determined as 0%. The inhibition at 100 µM in the data set on Cryptococcus neoformans [2] was found to be 0%. For the same molecule, in the data set on Cryptococcus neoformans [3], the inhibition at 50 µM was 0%. Moreover, the inhibition at 25 µM in the data set with Cryptococcus neoformans [4] is 0%. For the same molecule, in the data set with Cryptococcus neoformans [5], the inhibition at 12.5 µM came to 0%. Further, the inhibition at 6.25 µM with Cryptococcus neoformans [6] amounted to 0%. In addition, the inhibition at 3.125 µM with Cryptococcus neoformans [7] stood at 0%.

`CC[C@H](C)[C@H](NC(=O)[C@H](CCC(N)=O)NC(=O)[C@@H](N)CCCNC(=N)N)C(=O)N[C@@H](CCCCN)C(N)=O` (H-RQIK-NH2): in the data set on Cryptococcus neoformans [1], the inhibition at 200 µM was 55.4%. Further, in the data set on Cryptococcus neoformans [2], the inhibition at 100 µM is 36.6%. Further, the inhibition at 50 µM in the data set with Cryptococcus neoformans [3] was found to be 18.4%. In addition, in the data set with Cryptococcus neoformans [4], the inhibition at 25 µM was found to be 17.5%. Also, in the data set on Cryptococcus neoformans [5], the inhibition at 12.5 µM came out at 11.2%. The inhibition at 6.25 µM with Cryptococcus neoformans [6] worked out at 19.9%. Further, the inhibition at 3.125 µM with Cryptococcus neoformans [7] was 12.2%.

Take `CC[C@H](C)[C@H](NC(=O)[C@H](CCC(N)=O)NC(=O)[C@@H](N)CCCNC(=N)N)C(=O)N[C@@H](CCCNC(=N)N)C(N)=O` (H-RQIR-NH2): in the data set with Cryptococcus neoformans [1], the inhibition at 200 µM was 65.7%. Moreover, in the data set with Cryptococcus neoformans [2], the inhibition at 100 µM is 40.2%. Also, the inhibition at 50 µM in the data set with Cryptococcus neoformans [3] came out at 18.8%. For the same molecule, the inhibition at 25 µM in the data set with Cryptococcus neoformans [4] worked out at 19.3%. Moreover, the inhibition at 12.5 µM in the data set with Cryptococcus neoformans [5] was determined as 3.34%. Further, in the data set on Cryptococcus neoformans [6], the inhibition at 6.25 µM came to 0%. Further, the inhibition at 3.125 µM with Cryptococcus neoformans [7] was 0%.

Regarding `C[C@@H]1[C@H](O)[C@@H](C)/C=C/C=C/C=C/C=C/C=C/C=C/C=C/[C@H](O[C@@H]2O[C@H](C)[C@@H](O)[C@H](N)[C@@H]2O)C[C@@H]2O[C@](O)(C[C@@H](O)C[C@@H](O)[C@H](O)CC[C@@H](O)C[C@@H](O)CC(=O)O[C@H]1C)C[C@H](O)[C@H]2C(=O)O` [AMPHOTERICIN B], the inhibition at 200 µM with Cryptococcus neoformans [1] and with Candida albicans [8] was 100% each time. The inhibition at 100 µM in the data set on Cryptococcus neoformans [2] and in the data set on Candida albicans [9] was 100% each time. In addition, the inhibition at 50 µM in the data set on Cryptococcus neoformans [3] and with Candida albicans [10] was 100% each time. Also, the inhibition at 25 µM with Cryptococcus neoformans [4] and in the data set with Candida albicans [11] was 100% each time. Further, the inhibition at 12.5 µM in the data set with Cryptococcus neoformans [5] and in the data set on Candida albicans [12] was 100% in each case. Moreover, the inhibition at 6.25 µM with Cryptococcus neoformans [6] was determined as 100%. Moreover, the inhibition at 3.125 µM with Cryptococcus neoformans [7] was 100%.

As to `CC(=O)N1CCN(c2ccc(OCC3COC(Cn4ccnc4)(c4ccc(Cl)cc4Cl)O3)cc2)CC1` (stereo not given) [KETOCONAZOLE], the inhibition at 200 µM with Cryptococcus neoformans [1] and in the data set on Candida albicans [8] was 100% each time. For the same molecule, the inhibition at 100 µM in the data set on Cryptococcus neoformans [2] and in the data set on Candida albicans [9] was 100% each time. The inhibition at 50 µM in the data set on Cryptococcus neoformans [3] and in the data set on Candida albicans [10] was 100% in each case. Moreover, the inhibition at 25 µM with Cryptococcus neoformans [4] and with Candida albicans [11] was 100% in each case. For the same molecule, the inhibition at 12.5 µM with Cryptococcus neoformans [5] and with Candida albicans [12] was 100% in each case. For the same molecule, the inhibition at 6.25 µM in the data set on Cryptococcus neoformans [6] worked out at 100%. For the same molecule, in the data set on Cryptococcus neoformans [7], the inhibition at 3.125 µM stood at 100%.

In the case of H-NRRMKWKK-NH2, the inhibition at 200 µM amounted to 63.6% in the data set on Cryptococcus neoformans [1] and 11% in the data set with Candida albicans [8]. Further, the inhibition at 100 µM in the data set on Cryptococcus neoformans [2] came to 34.8%; with Candida albicans [9] it was 4.59%. For the same molecule, the inhibition at 50 µM with Cryptococcus neoformans [3] was found to be 23.3%; with Candida albicans [10], 0%. Also, the inhibition at 25 µM in the data set on Cryptococcus neoformans [4] was found to be 6.71%; in the data set on Candida albicans [11] it was 0%. Besides, the inhibition at 12.5 µM with Cryptococcus neoformans [5] was determined as 6.64%; in the data set with Candida albicans [12] it was 0%.

Consider H-RQWKKWWQWRR-NH2, for which the inhibition at 200 µM with Cryptococcus neoformans [1] and in the data set with Candida albicans [8] was 100% in each case. The inhibition at 100 µM in the data set on Cryptococcus neoformans [2] and with Candida albicans [9] was 100% throughout. In addition, the inhibition at 50 µM with Cryptococcus neoformans [3] and in the data set with Candida albicans [10] was 100% in each case. The inhibition at 25 µM in the data set with Cryptococcus neoformans [4] came out at 100%; with Candida albicans [11], 67.9%. The inhibition at 12.5 µM was 66.2% in the data set on Cryptococcus neoformans [5] and 35.7% in the data set with Candida albicans [12]. Besides, the MIC50 with Cryptococcus neoformans [13] is no more than 12.5 µM; in the data set with Candida albicans [14], no more than 25 µM. Further, the MIC in the data set on Cryptococcus neoformans [13] (read-out: MIC100) is 25 µM; with Candida albicans [14] (read-out: MIC100) it was 50 µM. Moreover, the mortality at 24 h, 22.8 ug/ml in data set [15] stood at 0%. The mortality at 48 h, 22.8 ug/ml in data set [16] is 0%. Besides, in data set [17], the mortality at 72 h, 22.8 ug/ml was found to be 0%. Moreover, the mortality at 96 h, 22.8 ug/ml in data set [18] came to 0%.

The values above are taken from ChEMBL document CHEMBL1157699, “New small-size peptides possessing antifungal activity” (Bioorg Med Chem, 2010).
